According to ChEMBL document CHEMBL3593165, “Enzymatic synthesis of bile acid derivatives and biological evaluation against Trypanosoma cruzi” (Bioorg Med Chem, 2015):
The source made the active and inactive calls. The rule behind the calls is not given here.

Legend:
Trypanosoma cruzi [1] = test: Antiparasitic activity against Trypanosoma cruzi strain CL Brener epimastigotes after 12 days by ELISA reader; assay type: functional; details: 288 h
Summary of the method: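 CL Brener epimastigotes grown at 28 °C in LIT medium with 10% heat-inactivated FBS, hemin, streptomycin and penicillin. Seeded at final 5 × 10^6 cells/mL and exposed to compounds across 0.14–300 µM for 12 days at 28 °C. DMSO vehicle, final ≤0.5% (v/v). Growth read daily at 600 nm. IC50 taken from dose-response curves from three independent assays.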

Trypanosoma cruzi [2] = test: Antiparasitic activity against Trypanosoma cruzi strain CL Brener epimastigotes at 300 uM after 12 days by ELISA reader; assay type: functional
Summary of the method: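 T. cruzi CL Brener epimastigotes were grown at 28 °C in LIT medium with 10% heat-inactivated FBS, […], streptomycin and penicillin. Cells were seeded at 5 × 10^6 cells/mL with compound (0.14–300 µM, DMSO ≤0.5% v/v final) for 12 days at 28 °C. Benznidazole served as positive control, with drug-free and parasite-free controls. Growth was read daily at 600 nm in three independent assays.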

SMILES	IC50 (Trypanosoma cruzi [1]) [µM]	inhibition (Trypanosoma cruzi [2])
CCOC(=O)CC[C@@H](C)[C@H]1CC[C@H]2[C@@H]3CC[C@@H]4C[C@H](O)CC[C@]4(C)[C@H]3CC[C@]12C	266	
CCOC(=O)CC[C@@H](C)[C@H]1CC[C@H]2[C@@H]3[C@H](O)C[C@@H]4C[C@H](OC(C)=O)CC[C@]4(C)[C@H]3CC[C@]12C	8.6	
CC(=O)O[C@@H]1CC[C@@]2(C)[C@H](CC[C@@H]3[C@@H]2C[C@H](O)[C@]2(C)[C@@H]([C@H](C)CCC(=O)O)CC[C@@H]32)C1		inactive
CC(=O)O[C@@H]1CC[C@@]2(C)[C@@H](C1)C[C@@H](O)[C@@H]1[C@@H]2CC[C@]2(C)[C@@H]([C@H](C)CCC(=O)O)CC[C@@H]12		inactive
CC(=O)O[C@H]1C[C@H]2[C@@H](CC[C@@H]3C[C@H](O)CC[C@@]32C)[C@@H]2CC[C@H]([C@H](C)CCC(=O)O)[C@@]12C		inactive
CC(=O)O[C@@H]1CC[C@@]2(C)[C@@H](C1)C[C@@H](OC(C)=O)[C@@H]1[C@@H]2CC[C@]2(C)[C@@H]([C@H](C)CCC(=O)O)CC[C@@H]12	22.8	
CCOC(=O)CC[C@@H](C)[C@H]1CC[C@H]2[C@@H]3CC[C@@H]4C[C@H](O)CC[C@]4(C)[C@H]3C[C@H](O)[C@]12C		inactive
CCOC(=O)CC[C@@H](C)[C@H]1CC[C@H]2[C@@H]3CC[C@@H]4C[C@H](OC(C)=O)CC[C@]4(C)[C@H]3CC[C@]12C		inactive
C[C@H](CCC(=O)O)[C@H]1CC[C@H]2[C@@H]3[C@H](O)C[C@@H]4C[C@H](O)CC[C@]4(C)[C@H]3CC[C@]12C [CHENODIOL]	236	inactive
CCOC(=O)CC[C@@H](C)[C@H]1CC[C@H]2[C@@H]3[C@H](O)C[C@@H]4C[C@H](O)CC[C@]4(C)[C@H]3CC[C@]12C		inactive
CCOC(=O)CC[C@@H](C)[C@H]1CC[C@H]2[C@@H]3CC[C@@H]4C[C@H](OC(C)=O)CC[C@]4(C)[C@H]3C[C@H](O)[C@]12C		inactive
CCOC(=O)CC[C@@H](C)[C@H]1CC[C@H]2[C@@H]3[C@H](OC(C)=O)C[C@@H]4C[C@H](O)CC[C@]4(C)[C@H]3CC[C@]12C	295	
